Experimental data from publication PMC4664024 (Blood Coagulation & Fibrinolysis, 2015).
Read-outs that look alike come from different tables or passages of the source.

Experiments:
exogenous bovine Xa = exogenous bovine Xa (Bos taurus, UniProt P00743); assay: Plasma concentration by functional anti-Xa test in orthopaedic patients; assay type: in vivo; details: for range of concentrations observed with the anti-Xa functional tests: T0, before starting the treatment
[1] = tested on: activated partial thromboplastin clotting time (aPTT); assay: Activated partial thromboplastin time; assay type: in vivo, human; details: at peak concentration and at steady state (T2–T3)
In short: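 Blood drawn the day before surgery (T0), then 2 h ± 10 min post-dose on day 4 ± 1 (T2) and day 7 ± 1 (T3). aPTT (s) run on an automated coagulation analyser. Reported as median and 25th–75th percentiles; Wilcoxon signed-rank test for repeated measures.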

[2] = assay type: in vivo, human
[3] = healthy Japanese individuals, cited from earlier work

Chain of exogenous bovine Xa (P00743 234-492 limits assumed): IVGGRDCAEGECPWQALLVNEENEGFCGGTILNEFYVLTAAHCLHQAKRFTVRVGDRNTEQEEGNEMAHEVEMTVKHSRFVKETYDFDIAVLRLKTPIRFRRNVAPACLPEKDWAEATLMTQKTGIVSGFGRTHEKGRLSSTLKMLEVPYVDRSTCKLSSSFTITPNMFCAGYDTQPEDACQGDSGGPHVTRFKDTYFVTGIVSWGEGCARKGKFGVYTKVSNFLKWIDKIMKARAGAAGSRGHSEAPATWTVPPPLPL
Chain of exogenous bovine Xa (P00743 41-180 limits assumed): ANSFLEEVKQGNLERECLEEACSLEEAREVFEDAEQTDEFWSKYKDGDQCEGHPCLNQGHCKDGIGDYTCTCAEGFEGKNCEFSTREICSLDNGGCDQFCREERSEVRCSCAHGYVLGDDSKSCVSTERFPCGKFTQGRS

| plasma concentration by anti-Xa functional assay, arithmetic mean and SD (exogenous bovine Xa; T0 (D−1), before starting the treatment) | range of concentrations observed with the anti-Xa functional tests (exogenous bovine Xa) | Cmax ([2]; human, plasma, oral, 2.5 mg) | interindividual variation in the Cmax (coefficient of variation) ([2]; T1, first intake the day after surgery) | Compound | mean increase in aPTT [1] | minimum period before reaching the steady state ([3]; 2.5 mg twice daily) | Cmax ([3]; after 7 days of 2.5-mg twice-daily treatment) | Cmax ([3]; after a first intake of 2.5 mg) |
| --- | --- | --- | --- | --- | --- | --- | --- | --- |
| 6 ± 7.5 ng/mL | 0 to 24 ng/mL | 75 ± 37 ng/mL |  | COc1ccc(-n2nc(C(N)=O)c3c2C(=O)N(c2ccc(N4CCCCC4=O)cc2)CC3)cc1 [Apixaban] | 6 s | ≥ 3 treatment days | 84 ng/mL | 51 ± 25 ng/mL |
|  | 0 to 25 ng/mL |  | around 100% | O=C(NC[C@H]1CN(c2ccc(N3CCOCC3=O)cc2)C(=O)O1)c1ccc(Cl)s1 [Rivaroxaban] | 15 s |  |  |  |
